Source: PubChem BioAssay (Broad Institute)
CSC inhib = blocks cancer stem cells | cancer stem cell-like cells viability, luminescence | inhibition, % at 7.5 µM | 300,000 tested, 1.1% active; in the data active = inhibition above about 75%; inconclusive = no clear call, values can overlap the other calls; tested in HMLE shEcad cells
Calb FLC = C. albicans growth modulation with fluconazole. C. albicans CaCi-2 (fluconazole-resistant clinical isolate) + fluconazole, Alamar Blue growth, 48 h. AID 1979. 300,000 tested, 0.57% active. growth inhibition, % (no concentration beside the values);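 active = growth inhibition above about 58% in most replicates, limit read from the data, passing the limit was not always enough; inconclusive = exactly half the replicates above a set limit; inactive = most replicates below a set limit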;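 note: all wells also contain fluconazole at 8 µg/ml as a sub-toxic cotreatment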
HIF activator = HIF pathway transcriptional activation; AID 1910; activation, % at 7.5 µM (by protocol); U2OS HRE-luciferase reporter, luminescence; normalized: DMSO 0%, desferrioxamine 100%; 300,000 tested, 0.32% active;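 active = mean activation of at least 10% of the iron chelator positive control signal, with at least half of replicates also reaching 10%; inconclusive = mean and replicate majority disagree about reaching 10%; inactive = mean and most replicates under 10%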
Beta apoptosis = beta cell apoptosis inhibition; INS-1E cytokine-induced death, ATP luminescence, 48 h; percent of positive-control rescue, neutral wells zero; 300,000 tested, 0.8% active; AID 435005; protection from apoptosis, % (test concentration not listed);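 active = Every replicate reaches about 75%, or at least half do and their mean reaches it too, limit read from the data; inconclusive = At least half of replicates reach the limit but their mean does not; inactive = Under half of replicates reach the limit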;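 note: higher means more ATP so stronger rescue from cytokine killing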
T cruzi repl = T. cruzi replication inhibition; T. cruzi beta-gal in NIH3T3, luminescence, 90 h; inhibition, % (concentration not given with the values); 300,000 tested, 1.4% active; AID 1885;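 active = mean inhibition across valid replicates above about 55%, limit read from the data; inconclusive = mean below that limit but half or more replicates reach it; inactive = mean below it, under half of replicates reach it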;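 note: signal also drops with host cell toxicity which is not excluded here; higher percent means less beta-gal luminescence so fewer parasites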
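assay system = mouse NIH/3T3 fibroblasts infected with β-gal-expressing T. cruzi Tulahuen C4 | input = 5,000 NIH/3T3 host cells per well | buffer or medium = DMEM plus 2% FBS | timing = 3 h host attachment, then at least 90 h co-culture | measured by = GalScreen luminescence, 60 min | evaluation = luminescence reflecting intracellular parasite burden, expressed as percent inhibition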
PolyA inhibitor = inhibitors of polyadenylation in S. cerevisiae; 300,000 tested, 0.02% active; S. cerevisiae SKY197-pL101 polyadenylation reporter, beta-gal luminescence; efflux-impaired pdr1/pdr3 knockout yeast; score 100 = 6 SD above DMSO; activity score, % at 12 µM; AID 1875;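 active = lowest replicate activity score at least 50, where 100 means six control SD above control mean; inconclusive = lowest score under 50 but half or more replicates reach 50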;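 note: yeast exposed to compound for 9 h at 30 °C; higher score means more reporter readthrough which indicates perturbed polyadenylation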
Numbers stand for hits; . = inactive; ? = inconclusive; / = not tested or not shown. Shown are actives, neighbours in structure and some others; about 3.1% of the full set was active somewhere.

SMILES	CSC inhib	Calb FLC	HIF activator	Beta apoptosis	T cruzi repl	PolyA inhibitor
O=C(Nc1ccc(F)c(Cl)c1)c1cncs1	.	.	.	/	.	.
CCOCCCNC(=S)NCCNc1nc2c(C)cccc2cc1C#N	/	.	.	/	55.4	.
O=C(CCl)N=c1sccn1Cc1ccccc1Cl	.	.	/	.	61	.
CCC(C)(O)c1[nH]c2ccc(C(=O)OC)cc2c1C (stereo unspecified)	.	.	.	.	.	.
C#CCOCCOCCOCCNc1nc(N2CCN(C(=O)CCCCCCCCCCNC(=O)[C@H](CCC(=O)O)n3cc(CCCCCN)nn3)CC2)nc(N2CCN(C(=O)CCCCCCCCCCNC(=O)[C@@H]([C@H](C)O)n3cc(C)nn3)CC2)n1	.	/	/	.	/	/
Cn1c(-c2c(N)n(CCCc3ccccc3)c3nc4ccccc4nc23)nc2ccccc21	/	.	.	/	70.5	.
CCN1/C(=C/c2ccc3cc(C)ccc3[n+]2CC)Sc2ccccc21	102	/	26	115	.	/
Cc1ccc(C)c(N2CC(C(=O)Nc3cc(C)on3)CC2=O)c1 (stereo unspecified)	.	.	.	/	.	.
OCCC1CN(Cc2cccc(C(F)(F)F)c2)CCN1Cc1ccccc1 (stereo unspecified)	.	.	.	.	54.7	.
CCOC(=O)C1CCCN(C(=O)c2cc(S(=O)(=O)N3CCCCC3)c[nH]2)C1 (stereo unspecified)	.	.	.	.	.	.
COc1cccc(/C=N/NC(=O)c2c(-c3ccccc3)noc2C)c1O	.	.	.	87	.	.
Cc1ccc(C(=O)NCCNC(=O)COc2ccc(C)c(C)c2)cn1	.	.	.	.	.	.
COC(=O)C1=CN(c2cc(C)cc(C)c2)C=C(C(=O)OC)C1c1cccc(F)c1	.	.	.	.	55.5	.
Cc1ccnc(NC(=O)CCNC(=O)c2ccccc2Cl)c1	.	.	.	/	.	.
Cc1ccc2nc(-c3ccncc3)cc(-c3ccccc3)c2c1	.	.	.	.	.	.
COc1ccc2oc(=Nc3ccccc3)c(-c3nc4ccccc4[nH]3)cc2c1	.	.	.	.	.	.
CCN(CC)CCn1c(NC(=O)c2ccc(C(F)(F)F)cc2)nc2ccccc21	.	.	.	.	62.0	.
CC(C)[C@H](NC(=O)[C@@H]1Cc2ccccc2CN1C(=O)OC(C)(C)C)C(=O)NCc1ccco1	.	.	.	.	.	.
Nc1nnnn1CC(=O)N/N=C/c1ccccn1	.	.	.	.	.	.
O=C(Nc1nnc(C2=COCCO2)o1)c1ccc([N+](=O)[O-])cc1	.	/	.	.	.	.
COc1ccccc1C(c1nnnn1CC1CCCO1)N1CCC(C(N)=O)CC1 (stereo unspecified)	.	.	15	.	.	.
CCOc1ccc(-n2c(-c3ccc(Cl)cc3)c[n+]3c2SCC3)cc1	.	.	.	.	62	.
O=C(NC(=S)Nc1ccc(CN2CCOCC2)cc1)c1ccco1	.	.	.	.	.	.
CCCNC(=O)C(Cc1ccc(F)cc1)NC(=O)c1ccccc1 (stereo unspecified)	.	/	/	.	/	/
Cc1ccc(OCCNC(=O)C(C)SCC(=O)Nc2ccc(F)cc2)cc1 (stereo unspecified)	.	/	/	.	/	/
SMILES	CSC inhib	Calb FLC	HIF activator	Beta apoptosis	T cruzi repl	PolyA inhibitor
COc1ccc(-c2ccc(=O)n(CC(=O)Nc3nnc(C(C)C)s3)n2)cc1OC	.	.	.	/	.	.
CC(=O)N(CCCN(C)C)CCC(C)CCC=C(C)C (stereo unspecified)	.	.	.	.	65.2	.
Cc1cc(C)c(OCC(=O)N2CC=C(c3ccccc3)CC2)c(C)c1	/	.	.	.	.	.
CC[n+]1c(/C=C2/C=C(C)CC(C)C2)sc2ccccc21 (stereo unspecified)	.	.	.	.	.	.
COc1ccc(OC)c(NC(=O)CSc2nn3c(=O)c(C)nnc3s2)c1	.	.	.	.	.	.
COc1cc(OC)c(OC)cc1/C=C1\CCC/C(=C\c2cc(OC)c(OC)cc2OC)C1=O	/	.	.	/	58.9	.
COc1ccc(-n2nc(C(=O)NCC(=O)N3CCCC3)c3ccccc3c2=O)cc1Cl	.	.	.	.	.	.
O=c1c2c3c(sc2n(CCN2CCCC2)c(=O)n1Cc1ccco1)CCCCC3	.	.	.	/	57.3	.
COc1ccccc1C(=O)Nc1ccc2c(c1)nc1n2CCN(C2CCCCC2)C1	.	.	/	.	.	.
O=C(c1ccc(N2CCOCC2)cc1[N+](=O)[O-])N1CCOCC1	.	.	.	.	.	.
NC(=O)c1ccc(NC(=O)COC(=O)CC2Sc3ccccc3NC2=O)cc1 (stereo unspecified)	/	/	/	.	/	/
CCC(C)NCCOc1ccc(C(C)(C)c2ccccc2)cc1 (stereo unspecified)	?	.	.	.	65	.
CN(C)N1C(N)=C(C#N)C(c2cccc3ccccc23)C2=C1CC(c1ccccc1)CC2=O (stereo unspecified)	80	.	.	.	.	.
c1ccc(-c2cn(-c3ccccc3)c3[n+]2CCS3)cc1	.	.	.	.	68	.
O=C(/C=C/c1cccs1)NC(=S)NNC(=O)c1ccccc1O	/	117.8	.	.	.	.
Cc1ccc(Nc2nc(N)c([N+](=O)[O-])c(NCc3ccco3)n2)cc1C	84	.	.	.	.	.
COc1ccc(/C=N/Nc2cc(C)nc3ccc(Br)cc23)cc1	107	.	.	100	59	.
COCCNC(=O)CCc1nnc(C2(c3ccc(Cl)cc3)CCC2)o1	.	.	.	.	.	.
Cc1[nH]nc(-c2ccc(O)cc2O)c1Oc1ccccc1	.	.	/	.	.	.
CC(C)(C)c1ccc(C(=O)Nc2nnc(Cc3c[nH]c4ccccc34)s2)cc1	96	.	.	.	.	.
COc1ccc(CCNC(=O)COC(=O)CCC(=O)c2ccc(F)cc2)cc1OC	.	.	299	.	.	.
COc1cccc(C2CC(c3ccc(NS(C)(=O)=O)cc3)=NN2C(=O)c2ccccc2)c1OC (stereo unspecified)	.	102.9	.	.	.	.
C[C@H]1CN([C@@H](C)CO)C(=O)c2cccc(NS(=O)(=O)c3cn(C)cn3)c2O[C@H]1CN(C)S(C)(=O)=O	.	/	/	.	/	/
Cc1nc(N)nc(N)c1CCCc1ccc(Cl)c(Cl)c1	.	.	.	.	62.1	.
Cc1nc(-c2ccccn2)nc(N(C)c2ccccc2)c1Cl	/	.	.	/	58.9	.
COc1ccc([C@H]2CC(=O)C=C(c3cccc(C(C)C)c3)C2)cc1OC	.	/	/	.	/	/
Cc1nc(N2CCOCC2)[nH]c(=O)c1C	.	.	.	.	.	.
O=C(CCl)c1ccc2c(c1)CCN2C(=O)C1CC1	.	?	34.5	.	.	.
